From publication PMC4254850 (Clinical cancer research : an official journal of the …, 2014)
Entries after “also recorded” stand apart in the source; their conditions may differ.

Columns and labels:
[1] = Plasma pharmacokinetics, LC/MS/MS, non-compartmental analysis; type: in vivo, human; conditions: for AUC(0-t) / Cmax / half-life: human, plasma, po
advanced solid tumors = assay: Tumor response; type: in vivo, human
Summary of the method: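 Response assessed by RECIST v1.1 using imaging at baseline and every two cycles in patients dosed orally, QD or BID, in 28-day cycles. Response data summarised with descriptive statistics.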

[2] = test system: mammalian target of rapamycin (mTOR); conditions: cited from earlier work
[3] = test system: human tumor xenograft models with PIK3CA mutations; conditions: in vivo; cited from earlier work
[4] = test system: human cancer cell lines with alterations in the PI3K pathway; conditions: in vitro; cited from earlier work

## CS(=O)(=O)N1CCc2c(-c3cnc(N)nc3)nc(N3CCOCC3)nc21 [CH5132799]
[1]; 2mg (QD), AUC0-24h repeat dose / single dose, mean, n=3
  Accumulation ratio: 0.912(3)
[1]; 4 mg (QD), AUC0-24h repeat dose / single dose, mean, n=3
  Accumulation ratio: 1.54(3)
[1]; 8 mg (QD), AUC0-24h repeat dose / single dose, mean, n=2
  Accumulation ratio: 1.22(2)
[1]; 16 mg (QD), AUC0-24h repeat dose / single dose, n=1
  Accumulation ratio: 0.972(1)
[1]; 32 mg (QD), AUC0-24h repeat dose / single dose, mean, n=2
  Accumulation ratio: 1.57(2)
[1]; 48 mg (BID), AUC0-12h repeat dose / single dose, mean, n=2
  Accumulation ratio: 1.10(2)
[1]; 56 mg (BID), AUC0-12h repeat dose / single dose, mean, n=2
  Accumulation ratio: 1.72(2)
[1]; 56 mg (QD), AUC0-24h repeat dose / single dose, mean, n=3
  Accumulation ratio: 1.07(3)
[1]; 72 mg (BID), AUC0-12h repeat dose / single dose, n=1
  Accumulation ratio: 2.25(1)
[1]; 96 mg (QD), AUC0-24h repeat dose / single dose, mean, n=3
  Accumulation ratio: 0.640(3)
[1]; doses above 56 mg QD
  AUC at doses above the dose-proportional range: no further increase in AUC; also recorded: no significant increments in AUC
[1]; 2 mg, AUC0-24h, 2mg (QD), repeat dose, mean, n=3
  AUC(0-t): 48.8 ng·h/mL
[1]; 2 mg, AUClast, 2mg (QD), single dose, mean, n=3, AUClast = AUC0-72h
  AUC(0-t): 53 ng·h/mL
[1]; 2 mg, 2mg (QD), repeat dose, mean, n=3
  Cmax: 9.92 ng/mL
[1]; 2 mg, 2mg (QD), single dose, mean, n=3
  Cmax: 10 ng/mL
[1]; 2 mg, t1/2, 2mg (QD), single dose, mean, n=3
  half-life: 7.52 h
[1]; 4 mg, AUC0-24h, 4 mg (QD), repeat dose, mean, n=3
  AUC(0-t): 167 ng·h/mL
[1]; 4 mg, AUClast, 4 mg (QD), single dose, mean, n=3, AUClast = AUC0-72h
  AUC(0-t): 112 ng·h/mL
[1]; 4 mg, 4 mg (QD), repeat dose, mean, n=3
  Cmax: 22.5 ng/mL
[1]; 4 mg, 4 mg (QD), single dose, mean, n=3
  Cmax: 17.2 ng/mL
[1]; 4 mg, t1/2, 4 mg (QD), single dose, mean, n=3
  half-life: 8.3 h
[1]; 8 mg, AUC0-24h, 8 mg (QD), repeat dose, mean, n=2
  AUC(0-t): 159 ng·h/mL
[1]; 8 mg, AUClast, 8 mg (QD), single dose, mean, n=3, AUClast = AUC0-72h
  AUC(0-t): 133 ng·h/mL
[1]; 8 mg, 8 mg (QD), repeat dose, mean, n=2
  Cmax: 46.3 ng/mL
[1]; 8 mg, 8 mg (QD), single dose, mean, n=3
  Cmax: 41.1 ng/mL
[1]; 8 mg, t1/2, 8 mg (QD), single dose, mean, n=3
  half-life: 23.7 h
[1]; 16 mg, AUC0-24h, 16 mg (QD), repeat dose, mean, n=2
  AUC(0-t): 621 ng·h/mL
[1]; 16 mg, AUClast, 16 mg (QD), single dose, n=1, AUClast = AUC0-72h
  AUC(0-t): 883 ng·h/mL
[1]; 16 mg, 16 mg (QD), repeat dose, mean, n=3
  Cmax: 100 ng/mL
[1]; 16 mg, 16 mg (QD), single dose, n=1
  Cmax: 113 ng/mL
[1]; 16 mg, t1/2, 16 mg (QD), single dose, n=1
  half-life: 13.7 h
[1]; 32 mg, AUC0-24h, 32 mg (QD), repeat dose, mean, n=2
  AUC(0-t): 1740 ng·h/mL
[1]; 32 mg, AUClast, 32 mg (QD), single dose, mean, n=4, AUClast = AUC0-72h
  AUC(0-t): 859 ng·h/mL
[1]; 32 mg, 32 mg (QD), repeat dose, mean, n=3
  Cmax: 345 ng/mL
[1]; 32 mg, 32 mg (QD), single dose, mean, n=4
  Cmax: 165 ng/mL
[1]; 32 mg, t1/2, 32 mg (QD), single dose, mean, n=4
  half-life: 12.2 h
[1]; 48 mg
  half-life: 10.2 h
[1]; 48 mg, AUC0-24h, 48 mg (BID) = MTD, repeat dose (steady state), mean, n=5, calculated based on data from 0 to 12 hours (AUC0-12h)
  AUC(0-t): 1550 ng·h/mL
[1]; 48 mg, AUClast, 48 mg (BID) = MTD, single dose, mean, n=4, AUClast = AUC0-72h
  AUC(0-t): 1270 ng·h/mL
[1]; 48 mg, 48 mg (BID) = MTD, repeat dose (steady state), mean, n=5
  Cmax: 175 ng/mL
[1]; 48 mg, 48 mg (BID) = MTD, single dose, mean, n=5
  Cmax: 172 ng/mL
[1]; 56 mg, AUC0-24h, 56 mg (BID), repeat dose, mean, n=2, calculated based on data from 0 to 12 hours (AUC0-12h)
  AUC(0-t): 5940 ng·h/mL
[1]; 56 mg, AUC0-24h, 56 mg (QD), repeat dose, mean, n=3
  AUC(0-t): 748 ng·h/mL
[1]; 56 mg, AUClast, 56 mg (BID), single dose, mean, n=5, AUClast = AUC0-72h
  AUC(0-t): 3030 ng·h/mL
[1]; 56 mg, AUClast, 56 mg (QD), single dose, mean, n=3, AUClast = AUC0-72h
  AUC(0-t): 969 ng·h/mL
[1]; 56 mg, 56 mg (BID), repeat dose, mean, n=3
  Cmax: 331 ng/mL
[1]; 56 mg, 56 mg (BID), single dose, mean, n=5
  Cmax: 428 ng/mL
[1]; 56 mg, 56 mg (QD), repeat dose, mean, n=3
  Cmax: 184 ng/mL
[1]; 56 mg, 56 mg (QD), single dose, mean, n=3
  Cmax: 163 ng/mL
[1]; 56 mg, t1/2, 56 mg (BID), single dose, mean, n=5
  half-life: 16.3 h
[1]; 56 mg, t1/2, 56 mg (QD), single dose, mean, n=3
  half-life: 14.5 h
[1]; 72 mg, AUC0-24h, 72 mg (BID), repeat dose, n=1, calculated based on data from 0 to 12 hours (AUC0-12h)
  AUC(0-t): 5580 ng·h/mL
[1]; 72 mg, AUClast, 72 mg (BID), single dose, mean, n=3, AUClast = AUC0-72h
  AUC(0-t): 2480 ng·h/mL
[1]; 72 mg, 72 mg (BID), repeat dose, n=1
  Cmax: 631 ng/mL
[1]; 72 mg, 72 mg (BID), single dose, mean, n=3
  Cmax: 265 ng/mL
[1]; 72 mg, t1/2, 72 mg (BID), single dose, mean, n=3
  half-life: 18.3 h
[1]; 96 mg, AUC0-24h, 96 mg (QD), repeat dose, mean, n=3
  AUC(0-t): 691 ng·h/mL
[1]; 96 mg, AUClast, 96 mg (QD), single dose, mean, n=4, AUClast = AUC0-72h
  AUC(0-t): 1650 ng·h/mL
[1]; 96 mg, 96 mg (QD), repeat dose, mean, n=3
  Cmax: 103 ng/mL
[1]; 96 mg, 96 mg (QD), single dose, mean, n=4
  Cmax: 206 ng/mL
[1]; 96 mg, t1/2, 96 mg (QD), single dose, mean, n=3
  half-life: 23.2 h
[1]; oral
  Dose range with dose proportionality of AUC: 2 to 56 mg
Advanced solid tumors; 48 mg BID
  Response by GCIG CA125 criteria, patient with PIK3CA H1047R-mutated clear cell ovarian cancer: partial response; also recorded: GCIG CA125 response
  Time on study of patient with GCIG CA125 response: 6 cycles
Advanced solid tumors; 72 mg BID
  Clinical response, heavily pre-treated patient with triple negative breast cancer (no PIK3CA or AKT mutations): marked symptomatic and objective improvement in their cutaneous skin lesions
Advanced solid tumors; all patients
  RECIST partial or complete responses: no RECIST partial or complete responses
  Study participants with best response of stable disease by RECIST: 21%
[2]
  Inhibitory activity against mTOR: no inhibitory activity
[3]
  Antitumor activity: significant antitumor activity
[4]
  Antiproliferative effect: strong antiproliferative effect
